# Test system: U2OS
# Experiment: Multiplex assay against U2OS
# Type: toxicity, cell-based
# Conditions: human
# Procedure, shortened: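 Values for tubulin, mitochondrial-mass and membrane-permeability phenotypes are per cents of cells with healthy nuclei. These cells were identified by CellPathfinder machine-learning gating of live cells that had been stained at seeding with Hoechst33342, BioTracker Green Microtubule Cytoskeleton Dye, MitoTracker Red and Annexin V Alexa Fluor 680 and imaged on a CQ1 microscope at 37°C and 5% CO2 after compound addition. The gating first set Hoechst high-intensity objects apart from normal cells, then split normal cells into healthy, pyknosed or fragmented nuclei, and pyknosed cells into mitotic or apoptotic.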
# [1] = 12 h, 1 µM, compound concentration 1 uM, replicate 1
# [2] = 12 h, 1 µM, compound concentration 1 uM, replicate 2
# [3] = 12 h, 10 µM, compound concentration 10 uM, replicate 1
# [4] = 12 h, 10 µM, compound concentration 10 uM, replicate 2
# [5] = 24 h, 1 µM, compound concentration 1 uM, replicate 1
# [6] = 24 h, 1 µM, compound concentration 1 uM, replicate 2
# [7] = 24 h, 10 µM, compound concentration 10 uM, replicate 1
# [8] = 24 h, 10 µM, compound concentration 10 uM, replicate 2
# [9] = 48 h, 1 µM, compound concentration 1 uM, replicate 1
# [10] = 48 h, 1 µM, compound concentration 1 uM, replicate 2
# [11] = 48 h, 10 µM, compound concentration 10 uM, replicate 1
# [12] = 48 h, 10 µM, compound concentration 10 uM, replicate 2
smiles,measurement,setting,value
CCc1ccc(OCc2ccccc2C(=O)Nc2ccc3nc(C)cc(N)c3c2)cc1.Cl,Population Apoptotic (%),[1],80%
same,Population Fragmented Nuclei (%),[1],25%
same,Population Healthy Nuclei (%),[1],34%
same,Population Hoechst High Intensity Objects (%),[1],10%
same,Population Membrane Permeable-Phenotype (%),[1],27%
same,Population Mitochondria Different-Phenotype (%),[1],95%
same,Population Mitotic Cells (%),[1],19%
same,Population Normal (%),[1],89%
same,Population Pyknosed Nuclei (%),[1],40%
same,Population Tubulin-Different-Phenotype (%),[1],87%
same,Total Cell Count,[1],191
same,Population Apoptotic (%),[2],71%
same,Population Fragmented Nuclei (%),[2],33%
same,Population Healthy Nuclei (%),[2],33%
same,Population Hoechst High Intensity Objects (%),[2],16%
same,Population Membrane Permeable-Phenotype (%),[2],28%
same,Population Mitochondria Different-Phenotype (%),[2],92%
same,Population Mitotic Cells (%),[2],28%
same,Population Normal (%),[2],84%
same,Population Pyknosed Nuclei (%),[2],33%
same,Population Tubulin-Different-Phenotype (%),[2],85%
same,Total Cell Count,[2],68
same,Population Apoptotic (%),[3],78%
same,Population Fragmented Nuclei (%),[3],9%
same,Population Healthy Nuclei (%),[3],22%
same,Population Hoechst High Intensity Objects (%),[3],7%
same,Population Membrane Permeable-Phenotype (%),[3],75%
same,Population Mitotic Cells (%),[3],21%
same,Population Normal (%),[3],92%
same,Population Pyknosed Nuclei (%),[3],68%
same,Population Tubulin-Different-Phenotype (%),[3],97%
same,Total Cell Count,[3],129
same,Population Apoptotic (%),[4],76%
same,Population Fragmented Nuclei (%),[4],8%
same,Population Healthy Nuclei (%),[4],14%
same,Population Hoechst High Intensity Objects (%),[4],12%
same,Population Membrane Permeable-Phenotype (%),[4],100%
same,Population Mitochondria Different-Phenotype (%),[4],100%
same,Population Mitotic Cells (%),[4],23%
same,Population Normal (%),[4],87%
same,Population Pyknosed Nuclei (%),[4],77%
same,Population Tubulin-Different-Phenotype (%),[4],100%
same,Total Cell Count,[4],50
same,Population Apoptotic (%),[5],90%
same,Population Fragmented Nuclei (%),[5],44%
same,Population Healthy Nuclei (%),[5],16%
same,Population Hoechst High Intensity Objects (%),[5],11%
same,Population Membrane Permeable-Phenotype (%),[5],57%
same,Population Mitochondria Different-Phenotype (%),[5],94%
same,Population Mitotic Cells (%),[5],9%
same,Population Normal (%),[5],88%
same,Population Pyknosed Nuclei (%),[5],38%
same,Population Tubulin-Different-Phenotype (%),[5],73%
same,Total Cell Count,[5],234
same,Population Apoptotic (%),[6],83%
same,Population Fragmented Nuclei (%),[6],25%
same,Population Healthy Nuclei (%),[6],28%
same,Population Hoechst High Intensity Objects (%),[6],17%
same,Population Membrane Permeable-Phenotype (%),[6],27%
same,Population Mitochondria Different-Phenotype (%),[6],90%
same,Population Mitotic Cells (%),[6],16%
same,Population Normal (%),[6],82%
same,Population Pyknosed Nuclei (%),[6],46%
same,Population Tubulin-Different-Phenotype (%),[6],63%
same,Total Cell Count,[6],92
same,Population Apoptotic (%),[7],79%
same,Population Fragmented Nuclei (%),[7],7%
same,Population Healthy Nuclei (%),[7],13%
same,Population Hoechst High Intensity Objects (%),[7],12%
same,Population Membrane Permeable-Phenotype (%),[7],54%
same,Population Mitochondria Different-Phenotype (%),[7],100%
same,Population Mitotic Cells (%),[7],20%
same,Population Normal (%),[7],87%
same,Population Pyknosed Nuclei (%),[7],78%
same,Population Tubulin-Different-Phenotype (%),[7],95%
same,Total Cell Count,[7],127
same,Population Apoptotic (%),[8],70%
same,Population Fragmented Nuclei (%),[8],15%
same,Population Healthy Nuclei (%),[8],38%
same,Population Hoechst High Intensity Objects (%),[8],31%
same,Population Membrane Permeable-Phenotype (%),[8],47%
same,Population Mitochondria Different-Phenotype (%),[8],94%
same,Population Mitotic Cells (%),[8],30%
same,Population Normal (%),[8],68%
same,Population Pyknosed Nuclei (%),[8],45%
same,Population Tubulin-Different-Phenotype (%),[8],94%
same,Total Cell Count,[8],47
same,Population Apoptotic (%),[9],96%
same,Population Fragmented Nuclei (%),[9],46%
same,Population Healthy Nuclei (%),[9],3%
same,Population Hoechst High Intensity Objects (%),[9],15%
same,Population Membrane Permeable-Phenotype (%),[9],75%
same,Population Mitochondria Different-Phenotype (%),[9],100%
same,Population Mitotic Cells (%),[9],3%
same,Population Normal (%),[9],84%
same,Population Pyknosed Nuclei (%),[9],50%
same,Population Tubulin-Different-Phenotype (%),[9],75%
same,Total Cell Count,[9],377
same,Population Apoptotic (%),[10],100%
same,Population Fragmented Nuclei (%),[10],29%
same,Population Healthy Nuclei (%),[10],37%
same,Population Hoechst High Intensity Objects (%),[10],28%
same,Population Membrane Permeable-Phenotype (%),[10],71%
same,Population Mitochondria Different-Phenotype (%),[10],92%
same,Population Mitotic Cells (%),[10],0%
same,Population Normal (%),[10],71%
same,Population Pyknosed Nuclei (%),[10],32%
same,Population Tubulin-Different-Phenotype (%),[10],78%
same,Total Cell Count,[10],140
same,Population Apoptotic (%),[11],84%
same,Population Fragmented Nuclei (%),[11],9%
same,Population Healthy Nuclei (%),[11],12%
same,Population Hoechst High Intensity Objects (%),[11],11%
same,Population Membrane Permeable-Phenotype (%),[11],40%
same,Population Mitochondria Different-Phenotype (%),[11],95%
same,Population Mitotic Cells (%),[11],16%
same,Population Normal (%),[11],88%
same,Population Pyknosed Nuclei (%),[11],77%
same,Population Tubulin-Different-Phenotype (%),[11],90%
same,Total Cell Count,[11],130
same,Population Apoptotic (%),[12],100%
same,Population Fragmented Nuclei (%),[12],47%
same,Population Healthy Nuclei (%),[12],43%
same,Population Hoechst High Intensity Objects (%),[12],63%
same,Population Membrane Permeable-Phenotype (%),[12],60%
same,Population Mitochondria Different-Phenotype (%),[12],90%
same,Population Mitotic Cells (%),[12],0%
same,Population Normal (%),[12],36%
same,Population Pyknosed Nuclei (%),[12],8%
same,Total Cell Count,[12],52
